According to ChEMBL document CHEMBL2203116, “Synthesis and evaluation of novel carbon-11 labeled oxopurine analogues for positron emission tomography imaging of translocator protein (18 kDa) in peripheral organs” (J Med Chem, 2011):

What was measured:
Heart [1] = assay: Drug uptake in Sprague-Dawley rat heart at 0.15 nmol, iv pretreated with unlabeled (R)-PK11195 by PET scanning; format: ADME, organism-based; conditions: in vivo
In short: (§1)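 Isoflurane-anesthetized Sprague-Dawley rats underwent 30-min PET after iv [11C]radioligand, with unlabeled blocker given iv 1 min before tracer. Blockers were (R)-PK11195 at 3.0 mg/kg or AC-5216 at 1.0 mg/kg in 300 μL saline with 10% ethanol and 5% polysorbate 80. Regional uptake was decay-corrected SUV (n = 4).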

Kidney [2] = assay: Drug uptake in Sprague-Dawley rat kidney at 0.15 nmol, iv pretreated with unlabeled (R)-PK11195 by PET scanning; format: ADME, organism-based; conditions: in vivo
In short: (§2)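 Male Sprague-Dawley rats (6–8 weeks old), isoflurane-anesthetized, prone. ROIs on lung, heart, kidney, liver, small intestine and cardiac blood pool. Uptake decay-corrected to injection time and expressed as SUV (body-weight normalized). n = 4, mean ± SD.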

Heart [3] = assay: Drug uptake in Sprague-Dawley rat heart at 0.15 nmol, iv pretreated with unlabeled AC-5216 by PET scanning; format: ADME, organism-based; conditions: in vivo; in short: as §1
Kidney [4] = assay: Drug uptake in Sprague-Dawley rat kidney at 0.15 nmol, iv pretreated with unlabeled AC-5216 by PET scanning; format: ADME, organism-based; conditions: in vivo; in short: as §2
Liver [5] = assay: Drug uptake in Sprague-Dawley rat liver at 0.15 nmol, iv pretreated with unlabeled AC-5216 measured after 27.5 mins by PET scanning relative to control; format: ADME, organism-based; conditions: in vivo
In short: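 Male Sprague-Dawley rats, 6-8 weeks, isoflurane-anesthetized. A blocking TSPO ligand (1.0 mg/kg, in 300 μL saline with 10% ethanol and 5% polysorbate 80) was injected 1 min before iv radioligand (16-18 MBq/200 μL). Liver ROI as decay-corrected SUV (injected activity, body weight), 27.5-min value versus controls; n = 4.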

[6] = Metabolic stability in Sprague-Dawley rat heart assessed as unchanged compound at 0.32 nmol, iv after 30 mins by analytical radio- HPLC; format: ADME, organism-based; conditions: read-out: Stability
In short: (§3)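 Rats (n = 3) given radioligand iv (37 MBq/100 μL, 0.32 nmol) and killed at 30 min. Heart and kidney homogenized in ice-cold MeCN/H2O 4/6, centrifuged 15000 rpm for 1 min at 4 °C. Supernatant run on analytical radio-HPLC (C18, MeCN/H2O 4/6). Percent parent = parent peak area over total peak areas, decay-corrected. Mean ± SD.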

[7] = Metabolic stability in Sprague-Dawley rat kidney assessed as unchanged compound at 0.32 nmol, iv after 30 mins by analytical radio- HPLC; format: ADME, organism-based; conditions: read-out: Stability; in short: as §3
[8] = Metabolic stability in Sprague-Dawley rat plasma assessed as unchanged compound at 0.32 nmol, iv after 30 mins by analytical radio- HPLC; format: ADME, organism-based; conditions: read-out: Stability
Brain [9] = assay: Biodistribution in LPS-treated Sprague-Dawley rat brain at 0.19 nmol, iv by gamma counting; format: ADME, organism-based; conditions: in vivo
In short: (§4)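 Male Sprague-Dawley rats were given intratracheal LPS (E. coli O127:B8, 5.0 mg/kg in 50 μL saline) or 50 μL saline vehicle 24 h before tracer. [11C]Radioligand (16 MBq/200 μL, 0.19 nmol) in saline was injected via the tail vein. Rats were killed at 30 min (n = 4 per group). Tissues were weighed and gamma-counted, expressed as decay-corrected %ID/g.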

Lung [10] = assay: Biodistribution in LPS-treated Sprague-Dawley rat lung at 0.19 nmol, iv by gamma counting; format: ADME, organism-based; conditions: in vivo; in short: as §4
Heart [11] = assay: Biodistribution in LPS-treated Sprague-Dawley rat heart at 0.19 nmol, iv by gamma counting; format: ADME, organism-based; conditions: in vivo; in short: as §4
Liver [12] = assay: Biodistribution in LPS-treated Sprague-Dawley rat liver at 0.19 nmol, iv by gamma counting; format: ADME, organism-based; conditions: in vivo; in short: as §4
Kidney [13] = assay: Biodistribution in LPS-treated Sprague-Dawley rat kidney at 0.19 nmol, iv by gamma counting; format: ADME, organism-based; conditions: in vivo; in short: as §4
Spleen [14] = assay: Biodistribution in LPS-treated Sprague-Dawley rat spleen at 0.19 nmol, iv by gamma counting; format: ADME, organism-based; conditions: in vivo; in short: as §4
Adrenal [15] = assay: Biodistribution in LPS-treated Sprague-Dawley rat adrenal at 0.19 nmol, iv by gamma counting; format: ADME, organism-based, Adrenal tissue; conditions: in vivo; in short: as §4
Muscle tissue [16] = assay: Biodistribution in LPS-treated Sprague-Dawley rat muscle at 0.19 nmol, iv by gamma counting; format: ADME, organism-based; conditions: in vivo; in short: as §4
Brain [17] = assay: Biodistribution in Sprague-Dawley rat brain at 0.19 nmol, iv by gamma counting; format: ADME, organism-based; conditions: in vivo; in short: as §4
Liver [18] = assay: Biodistribution in Sprague-Dawley rat liver at 0.19 nmol, iv by gamma counting; format: ADME, organism-based; conditions: in vivo; in short: as §4
Spleen [19] = assay: Biodistribution in Sprague-Dawley rat spleen at 0.19 nmol, iv by gamma counting; format: ADME, organism-based; conditions: in vivo; in short: as §4
Pancreas = assay: Biodistribution in Sprague-Dawley rat pancreas at 0.19 nmol, iv by gamma counting; format: ADME, organism-based; conditions: in vivo; in short: as §4
Adrenal [20] = assay: Biodistribution in Sprague-Dawley rat adrenal at 0.19 nmol, iv by gamma counting; format: ADME, organism-based, Adrenal tissue; conditions: in vivo; in short: as §4
Rattus norvegicus = assay: Biodistribution in Sprague-Dawley rat small intestine at 0.19 nmol, iv by gamma counting; format: ADME, organism-based; conditions: in vivo; in short: as §4
Muscle tissue [21] = assay: Biodistribution in Sprague-Dawley rat muscle at 0.19 nmol, iv by gamma counting; format: ADME, organism-based; conditions: in vivo; in short: as §4
Blood [22] = assay: Drug uptake in Sprague-Dawley rat cardiac blood pool at 0.15 nmol, iv after 27.5 mins by PET scanning; format: ADME, organism-based; conditions: in vivo
In short: (§5)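 Isoflurane-anesthetized male Sprague-Dawley rats lay prone and received an iv bolus of [11C]radioligand in 200 μL. 3D list-mode emission scans ran 30 min from injection. Regions of interest were drawn on the organs and cardiac blood pool. Uptake was decay-corrected to injection time and expressed as SUV (normalized to injected radioactivity and body weight). Values are mean of n = 4.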

Liver [23] = assay: Drug uptake in Sprague-Dawley rat liver at 0.15 nmol, iv after 27.5 mins by PET scanning; format: ADME, organism-based; conditions: in vivo; in short: as §2
Lung [24] = assay: Drug uptake in Sprague-Dawley rat lung at 0.15 nmol, iv after 30 mins by PET scanning; format: ADME, organism-based; conditions: in vivo, 0.5 h; in short: as §2
Heart [25] = assay: Drug uptake in Sprague-Dawley rat heart at 0.15 nmol, iv up to 30 mins by PET scanning; format: ADME, organism-based; conditions: in vivo, 0.5 h; in short: as §5
Liver [26] = assay: Drug uptake in Sprague-Dawley rat liver at 0.15 nmol, iv up to 30 mins by PET scanning; format: ADME, organism-based; conditions: in vivo, 0.5 h; in short: as §2
Blood [27] = assay: Drug uptake in Sprague-Dawley rat cardiac blood pool at 0.15 nmol, iv up to 30 mins by PET scanning; format: ADME, organism-based; conditions: in vivo, 0.5 h; in short: as §5
Intestine = assay: Drug uptake in Sprague-Dawley rat small intestine at 0.15 nmol, iv up to 30 mins by PET scanning; format: ADME, organism-based; conditions: in vivo, 0.5 h; in short: as §2
Lung [28] = assay: Drug uptake in Sprague-Dawley rat lung at 0.15 nmol, iv after 2 mins by PET scanning; format: ADME, organism-based; conditions: in vivo; in short: as §2
Heart [29] = assay: Drug uptake in Sprague-Dawley rat heart at 0.15 nmol, iv after 2 mins by PET scanning; format: ADME, organism-based; conditions: in vivo; in short: as §5
Kidney [30] = assay: Drug uptake in Sprague-Dawley rat kidney at 0.15 nmol, iv after 2 mins by PET scanning; format: ADME, organism-based; conditions: in vivo; in short: as §2
Liver [31] = assay: Drug uptake in Sprague-Dawley rat liver at 0.15 nmol, iv after 2 mins by PET scanning; format: ADME, organism-based; conditions: in vivo; in short: as §2
Lung [32] = assay: Drug uptake in Sprague-Dawley rat lung at 0.15 nmol, iv after 27.5 mins by PET scanning; format: ADME, organism-based; conditions: in vivo; in short: as §2
Heart [33] = assay: Drug uptake in Sprague-Dawley rat heart at 0.15 nmol, iv after 27.5 mins by PET scanning; format: ADME, organism-based; conditions: in vivo; in short: as §5
Kidney [34] = assay: Drug uptake in Sprague-Dawley rat kidney at 0.15 nmol, iv after 27.5 mins by PET scanning; format: ADME, organism-based; conditions: in vivo; in short: as §2

CCN(Cc1ccncc1)C(=O)Cn1c(=O)n([11CH3])c2cnc(-c3ccccc3)nc21
Drug uptake (Heart [1]): Not Active
Drug uptake (Kidney [2]): Not Active
Drug uptake (Heart [3]): Not Active
Drug uptake (Kidney [4]): Not Active
fold change (FC) (Liver [5]): 1.5
remaining at 0.5 h [6]: 93.8%
remaining at 0.5 h [7]: 94.7%
remaining at 0.5 h [8]: 23.4%
Drug uptake (Brain [9]): 0.02 % ID/g
Drug uptake (Lung [10]): 3.54 % ID/g
Drug uptake (Heart [11]): 2.17 % ID/g
Drug uptake (Liver [12]): 1.03 % ID/g
Drug uptake (Kidney [13]): 1.97 % ID/g
Drug uptake (Spleen [14]): 1.88 % ID/g
Drug uptake (Adrenal [15]): 5.27 % ID/g
Drug uptake (Muscle tissue [16]): 0.1 % ID/g
Drug uptake (Brain [17]): 0.02 % ID/g
Drug uptake (Liver [18]): 0.53 % ID/g
Drug uptake (Spleen [19]): 1.88 % ID/g
Drug uptake (Pancreas): 0.38 % ID/g
Drug uptake (Adrenal [20]): 7.49 % ID/g
Drug uptake (Rattus norvegicus): 1.57 % ID/g
Drug uptake (Muscle tissue [21]): 0.11 % ID/g
SUV (Blood [22]): 0.4
SUV (Liver [23]): 0.5
Drug uptake (Lung [24]): Active
Drug uptake (Heart [25]): Active
Drug uptake (Liver [26]): Active
Drug uptake (Blood [27]): Active
Drug uptake (Intestine): Active
SUV (Lung [28]): 3.4
SUV (Heart [29]): 4.6
SUV (Kidney [30]): 3.3
SUV (Liver [31]): 1.6
SUV (Lung [32]): 0.5
SUV (Heart [33]): 0.9
SUV (Kidney [34]): 1
